Laboratory results published in ChEMBL document CHEMBL1149144, “Structure-based design of potent retinoid X receptor alpha agonists” (J Med Chem, 2004).

How the values were obtained:
[1] = biological target: T1, Retinoic acid receptor RXR-alpha (Homo sapiens, UniProt P19793); test: Effective concentration for Retinoid X receptor alpha activity in CV-1 cells; assay type: functional, cell-based
T1 sequence (P19793 whole entry): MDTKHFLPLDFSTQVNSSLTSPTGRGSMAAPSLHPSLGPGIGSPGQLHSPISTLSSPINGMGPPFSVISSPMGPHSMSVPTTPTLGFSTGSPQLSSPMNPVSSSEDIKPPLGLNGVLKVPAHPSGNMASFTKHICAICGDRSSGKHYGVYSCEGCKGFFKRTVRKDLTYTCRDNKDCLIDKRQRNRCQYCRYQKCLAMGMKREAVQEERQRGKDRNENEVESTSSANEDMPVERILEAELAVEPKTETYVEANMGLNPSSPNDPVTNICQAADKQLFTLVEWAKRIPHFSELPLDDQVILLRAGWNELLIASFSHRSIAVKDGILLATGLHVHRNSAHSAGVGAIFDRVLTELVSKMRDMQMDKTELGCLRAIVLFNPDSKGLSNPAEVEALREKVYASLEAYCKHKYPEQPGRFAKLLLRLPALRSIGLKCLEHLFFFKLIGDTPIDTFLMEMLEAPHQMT
How it was run: (§1)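 CV-1 monkey kidney cells transiently transfected with a full-length hRXRα expression vector (RXRα) or a GAL4-hRARα vector (RARα), each with an RXRα- or RARα-responsive reporter gene construct. Top concentration 10 µM; EC50 calculated from the reporter response.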

[2] = biological target: T2, Retinoic acid receptor alpha (Homo sapiens, UniProt P10276); test: Binding affinity for retinoic acid receptor alpha (RARalpha), using 9-cis-[3H]-retinoic acid
T2 sequence (P10276 whole entry): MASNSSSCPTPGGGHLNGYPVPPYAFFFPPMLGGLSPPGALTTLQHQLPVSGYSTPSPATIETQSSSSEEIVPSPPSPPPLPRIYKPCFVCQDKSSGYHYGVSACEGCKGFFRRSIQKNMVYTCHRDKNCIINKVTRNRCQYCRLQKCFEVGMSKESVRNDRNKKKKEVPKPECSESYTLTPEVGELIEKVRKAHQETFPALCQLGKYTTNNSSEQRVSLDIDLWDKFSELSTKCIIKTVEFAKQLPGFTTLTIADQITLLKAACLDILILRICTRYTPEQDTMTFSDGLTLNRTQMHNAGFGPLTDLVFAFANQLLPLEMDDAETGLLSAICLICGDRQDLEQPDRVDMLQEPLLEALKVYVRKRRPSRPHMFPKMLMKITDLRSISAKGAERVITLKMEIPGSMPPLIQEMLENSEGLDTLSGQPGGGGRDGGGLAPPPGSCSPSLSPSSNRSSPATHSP
How it was run: (§2)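 Scintillation proximity binding assay; Ki from competition of 2.5 nM 9-cis-RA at RXRα and RARα, with test compound up to 10 µM.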

[3] = biological target: T1, Retinoic acid receptor RXR-alpha; test: Binding affinity for retinoid X receptor alpha (RXRalpha), using 9-cis-[3H]-retinoic acid; how it was run: as §2
[4] = biological target: T2, Retinoic acid receptor alpha; test: Effective concentration for Retinoic acid receptor alpha activity in CV-1 cells; assay type: functional, cell-based; how it was run: as §1
[5] = biological target: T1, Retinoic acid receptor RXR-alpha; test: Effective concentration for Retinoid X receptor alpha activity in CV-1 cells; Partial agonist; assay type: functional, cell-based; how it was run: as §1

| Structure (SMILES) | EC50 [1] [nM] | Ki [2] [nM] | Ki [3] [nM] | EC50 [4] [nM] | EC50 [5] [nM] |
| --- | --- | --- | --- | --- | --- |
| CN1Cc2oc(/C=C/C(=O)O)cc2C(c2ccc3c(c2)C(C)(C)CCC3(C)C)C1 (centres undefined) | 70 | > 1000 | 79 |  |  |
| CC(=CC(=O)O)c1cc2c(o1)CCCC2c1ccc2c(c1)C(C)(C)CCC2(C)C (centres undefined) | 60 | > 1000 | 63 | > 10000 |  |
| O=C1NC(=O)/C(=C/c2ccc(-c3cccc(Br)c3)o2)S1 |  |  | 1500 |  |  |
| COc1cc2c(cc1C1CCCc3oc(/C=C/C(=O)O)cc31)C(C)(C)CCC2(C)C (centres undefined) |  | > 1000 | 20 | > 10000 | 48 |
| CC1(C)CCC(C)(C)c2cc(C3CCCc4oc(/C=C5/SC(=O)NC5=O)cc43)ccc21 (centres undefined) | 4 | > 1000 | 20 | > 10000 |  |
| Cc1cc2c(cc1C1CCCc3oc(/C=C/C(=O)O)cc31)C(C)(C)CCC2(C)C (centres undefined) | 29 | > 1000 | 40 | > 10000 |  |
| CC1(C)CCC(C)(C)c2cc(C3CCCc4oc(C(=O)O)cc43)ccc21 (centres undefined) | > 10000 | > 1000 | > 3000 |  |  |
| CC1(C)CCC(C)(C)c2cc(C3CCCc4sc(CCC(=O)O)cc43)ccc21 (centres undefined) | 97 | > 1000 | 200 | > 10000 |  |
| CC1(C)CCC(C)(C)c2cc(-c3ccc(/C=C/C(=O)O)o3)ccc21 |  | 93 | > 1000 |  |  |
